Reference: ChEMBL document CHEMBL4428114, “An LP1 analogue, selective MOR agonist with a peculiar pharmacological profile, used to scrutiny the ligand binding domain” (Bioorg Med Chem, 2016)
The source made the active and inactive calls.

Experiments:
[1] = molecular target: Delta-type opioid receptor (Homo sapiens, UniProt P41143); assay: Displacement of [3H]DPDPE from human DOR expressed in CHO cells; format: cell-based
[2] = species on record: Homo sapiens; assay: Selectivity ratio of Ki for displacement of [3H]DPDPE from human DOR expressed in CHO cells to Ki for displacement of [3H]DAMGO from MOR in HEK293 cells; format: cell-based
[3] = Selectivity ratio of Ki for displacement of [3H]U69593 from rat KOR expressed in CHO cells to Ki for displacement of [3H]DAMGO from MOR in HEK293 cells; format: cell-based
[4] = molecular target: Kappa-type opioid receptor (Rattus norvegicus, UniProt P34975); assay: Displacement of [3H]U69593 from rat KOR expressed in CHO cells; format: cell-based
Sequence of Kappa-type opioid receptor (Rattus norvegicus, UniProt P34975) (P34975 whole entry): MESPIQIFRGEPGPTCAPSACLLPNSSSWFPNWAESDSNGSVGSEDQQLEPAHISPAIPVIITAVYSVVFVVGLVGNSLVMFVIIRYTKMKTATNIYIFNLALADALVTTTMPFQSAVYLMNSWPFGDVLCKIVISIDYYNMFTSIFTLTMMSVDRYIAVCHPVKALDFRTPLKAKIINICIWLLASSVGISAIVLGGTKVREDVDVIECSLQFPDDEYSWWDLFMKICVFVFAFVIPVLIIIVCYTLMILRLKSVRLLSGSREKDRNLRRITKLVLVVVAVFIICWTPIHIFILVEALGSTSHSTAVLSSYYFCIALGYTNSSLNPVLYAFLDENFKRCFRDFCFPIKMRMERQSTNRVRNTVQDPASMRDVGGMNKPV

[5] = molecular target: T1, Mu-type opioid receptor (Homo sapiens, UniProt P35372); assay: Displacement of [3H]DAMGO from MOR in HEK293 cells; format: cell-based
T1 sequence (P35372 whole entry): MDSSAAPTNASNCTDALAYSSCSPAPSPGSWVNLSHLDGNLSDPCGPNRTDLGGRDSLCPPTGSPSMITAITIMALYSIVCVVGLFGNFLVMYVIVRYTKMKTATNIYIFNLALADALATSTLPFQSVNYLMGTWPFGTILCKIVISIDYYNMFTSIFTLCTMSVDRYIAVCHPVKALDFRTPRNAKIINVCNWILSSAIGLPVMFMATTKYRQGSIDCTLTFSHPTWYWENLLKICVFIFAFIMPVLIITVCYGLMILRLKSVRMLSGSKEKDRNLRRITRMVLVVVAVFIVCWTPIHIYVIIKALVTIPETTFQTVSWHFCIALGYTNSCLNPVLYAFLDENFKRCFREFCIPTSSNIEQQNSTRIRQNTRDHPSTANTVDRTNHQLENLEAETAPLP

[6] = molecular target: Kappa-type opioid receptor (Homo sapiens, UniProt P41145); assay: Displacement of [3H]Diprenorphine from human KOR expressed in HEK293 cell membranes by liquid scintillation counting
Sequence of Kappa-type opioid receptor (Homo sapiens, UniProt P41145) (P41145 whole entry): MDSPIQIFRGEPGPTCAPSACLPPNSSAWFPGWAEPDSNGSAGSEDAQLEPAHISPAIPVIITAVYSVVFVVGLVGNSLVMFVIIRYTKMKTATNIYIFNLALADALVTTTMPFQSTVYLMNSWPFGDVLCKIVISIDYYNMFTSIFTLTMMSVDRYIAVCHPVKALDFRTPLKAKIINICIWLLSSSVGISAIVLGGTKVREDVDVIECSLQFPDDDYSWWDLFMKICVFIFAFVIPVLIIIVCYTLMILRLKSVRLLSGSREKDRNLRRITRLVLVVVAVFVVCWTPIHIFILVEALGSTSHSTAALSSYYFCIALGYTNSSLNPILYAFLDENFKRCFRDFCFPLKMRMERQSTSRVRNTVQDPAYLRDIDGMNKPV

[7] = molecular target: T1, Mu-type opioid receptor; assay: Displacement of [3H]Diprenorphine from human MOR expressed in HEK293 cell membranes by liquid scintillation counting
[8] = species on record: Homo sapiens; assay: Selectivity ratio of Ki for displacement of [3H]Diprenorphine from human KOR expressed in HEK293 cell membranes to Ki for displacement of [3H]Diprenorphine from human MOR expressed in HEK293 cell membranes
[9] = tested on: Mus musculus; assay: Antinociceptive activity in CB1 mouse assessed as increase in tail flick latency at 5 mg/kg, ip up to 90 mins; format: functional, organism-based
[10] = tested on: Mus musculus; assay: Antinociceptive activity in CB1 mouse assessed as increase in tail flick latency at 5 mg/kg, ip after 60 mins; format: functional, organism-based
[11] = tested on: Mus musculus; assay: Antinociceptive activity in CB1 mouse assessed as increase in tail flick latency at 5 mg/kg, ip administered 45 mins post naloxone challenge measured up to 90 mins in presence of naloxone; format: functional, organism-based
Procedure, shortened: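 Naloxone was given at 3 mg/kg ip, 45 min before 5 mg/kg ip test compound, in male Swiss CB1 mice (25–30 g). Infrared tail-flick latency (lower third of tail, 10 s cutoff, baseline mean of three readings) was measured at 30, 60 and 90 min post-injection (n = 8).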

[12] = molecular target: Mu-type opioid receptor (Cavia porcellus) (UniProt P97266); assay: Agonist activity at MOR in Dunkin-Hartley guinea pig ileum assessed as inhibition of electrically-evoked contractions in presence of mu-opioid receptor agonist DAMGO; format: tissue-based
Sequence of Mu-type opioid receptor (Cavia porcellus) (P97266 whole entry): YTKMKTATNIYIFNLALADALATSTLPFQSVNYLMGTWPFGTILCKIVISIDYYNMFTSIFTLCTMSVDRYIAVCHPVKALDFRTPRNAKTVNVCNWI
Procedure, shortened: (§1)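 Guinea-pig ileum strips held under a 2 g load and equilibrated for 60 min. Contractions were evoked by transmural single pulses (0.1 Hz, 0.3 ms, 200 mA), followed by a further 60–90 min equilibration with repeated Krebs changes. Compound was added cumulatively, at least 5 min per step. Inhibition was expressed as percentage change from baseline, with EC50 from non-linear curve fitting (n = 6–8).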

[13] = molecular target: Mu-type opioid receptor (Cavia porcellus) (UniProt P97266); assay: Agonist activity at MOR in Dunkin-Hartley guinea pig ileum assessed as inhibition of electrically-evoked contractions; format: tissue-based; procedure, shortened: as §1
[14] = tested on: Mus musculus; assay: Antinociceptive activity in ip dosed CB1 mouse assessed as increase in tail flick latency after 30 mins; format: functional, organism-based
[15] = molecular target: Mu-type opioid receptor (Cavia porcellus) (UniProt P97266); assay: Agonist activity at MOR in Dunkin-Hartley guinea pig ileum assessed as inhibition of electrically-evoked contractions in presence of mu-opioid receptor antagonist naloxonazine; format: tissue-based
Procedure, shortened: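 Electrically stimulated guinea-pig ileum strips (2 g load; single pulses 0.1 Hz, 0.3 ms, 200 mA) were tested with naloxonazine present at 10^-6 M. Agonist was added cumulatively, at least 5 min apart, after 60–90 min equilibration in Krebs. Response was taken as percentage inhibition from baseline, with EC50 by non-linear fitting (n = 6–8).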

[16] = molecular target: Mu-type opioid receptor (Cavia porcellus) (UniProt P97266); assay: Agonist activity at MOR in Dunkin-Hartley guinea pig ileum assessed as inhibition of electrically-evoked contractions in presence of opioid receptor antagonist naloxone; format: tissue-based
Procedure, shortened: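 Cumulative concentration–response curves were run on electrically stimulated guinea-pig ileum strips (2 g load; 0.1 Hz, 0.3 ms, 200 mA) with a single naloxone concentration of 10^-6 M. […]. Contractions were scored as percentage change from baseline.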

[17] = molecular target: Mu-type opioid receptor (Cavia porcellus) (UniProt P97266); assay: Agonist activity at MOR in Dunkin-Hartley guinea pig ileum assessed as inhibition of electrically-evoked contractions in presence of kappa-opioid receptor antagonist norBNI; format: tissue-based; procedure, shortened: as §1

Sequence of Delta-type opioid receptor (P41143 whole entry): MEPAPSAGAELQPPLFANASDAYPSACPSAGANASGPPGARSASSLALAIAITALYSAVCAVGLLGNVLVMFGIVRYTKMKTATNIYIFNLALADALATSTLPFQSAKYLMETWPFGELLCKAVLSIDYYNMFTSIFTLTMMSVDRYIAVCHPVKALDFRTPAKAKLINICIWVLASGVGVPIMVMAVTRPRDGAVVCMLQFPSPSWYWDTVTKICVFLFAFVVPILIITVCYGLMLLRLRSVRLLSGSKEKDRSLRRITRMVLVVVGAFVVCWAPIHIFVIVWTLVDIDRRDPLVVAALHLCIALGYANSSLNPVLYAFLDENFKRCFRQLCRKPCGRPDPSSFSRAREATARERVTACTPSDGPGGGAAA

Row | SMILES | Ki [1] [nM] | Ratio Ki [2] | Ratio Ki [3] | Ki [4] [nM] | Ki [5] [nM] | also measured
1 | C[C@H]1[C@H]2Cc3ccc(O)cc3[C@]1(C)CCN2CCC(=O)N1CCc2ccccc2[C@H]1c1ccccc1 | 7900 | 16.8 | 4.04 | 1900 | 470 | 
2 | COc1ccsc1CNCC[C@@]1(c2ccccn2)CCC2(CCCC2)OC1 |  |  |  |  |  | Ki [6]: < 10000 nM; Ki [7]: 6 nM; Ratio Ki [8]: 1670
3 | C[C@H]1[C@H]2Cc3ccc(O)cc3[C@]1(C)CCN2CCC(=O)N1CCc2ccccc2[C@@H]1c1ccccc1 | 2900 | 35 | 12.5 | 900 | 380 | 
4 | CN1CC[C@]23c4c5ccc(O)c4O[C@H]2[C@@H](O)C=C[C@H]3[C@H]1C5 |  |  |  |  |  | Activity [9]: Active; Activity [10]: Active
5 | C[C@H]1[C@H]2Cc3ccc(O)cc3[C@]1(C)CCN2CCC(=O)NCC(c1ccccc1)c1ccccc1 | 440 | 880 | 380 | 190 | 0.5 | Activity [11]: inactive; Activity [9]: Active; pD2 [12]: 7; Activity [13]: Dose-dependent effect; pD2 [13]: 6.8; Activity [14]: Dose-dependent effect; pD2 [15]: 6.5; pD2 [16]: 6.4; pD2 [17]: 6.9
6 | C[C@H]1[C@H]2Cc3ccc(O)cc3[C@]1(C)CCN2CCC(=O)N(C)C(c1ccccc1)c1ccccc1 | 1400 | 8.75 | 2.31 | 370 | 160 | pD2 [13]: 5.7
7 | C[C@H]1[C@H]2Cc3ccc(O)cc3[C@]1(C)CCN2CCC(=O)NC(c1ccccc1)c1ccccc1 | 2900 | 34.5 | 8.09 | 680 | 84 | pD2 [16]: 4.1
8 | C[C@H]1[C@H]2Cc3ccc(O)cc3[C@]1(C)CCN2CCC(=O)Nc1ccccc1 |  | 33.8 | 132 | 110 |  | 
9 | C[C@H]1[C@H]2Cc3ccc(O)cc3[C@]1(C)CCN2CCC(=O)N1CCc2ccccc2C1c1ccccc1 (mixture of isomers) |  |  |  |  | 96 | 
